The text below walks through data of ChEMBL document CHEMBL1134871, “N-aryl-prolyl-dipeptides as potent antagonists of VLA-4” (Bioorg Med Chem Lett, 2002).

Data set [1] is described as follows: Plasma clearance rate in Sprague-Dawley rats. The settings on record: rat, read-out: Clp. The data set is classed as ADME, organism-based. The essentials: (§1)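 Sprague–Dawley rats given 1 mg/kg iv and 2 mg/kg po. Plasma half-life taken over 0–8 h.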
Data set [2] is described as follows: Oral bioavailability in rat (Sprague-Dawley) (dose 1 mg/kg i.v.). The settings on record: in vivo, 2 mg/kg. The format is ADME, organism-based. A digest of the protocol:
as §1

Another data set concerns the target Integrin alpha-4/beta-1 (Homo sapiens, UniProt P05556+P13612). The experiment in a line: Inhibition of [125I]VCAM-Ig binding to human integrin alpha4-beta1 (VLA-4) of Jurkat cells. The format is cell-based. A digest of the protocol:
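Filtered, washed, and bound radiolabel counted by scintillation. DMSO wells set 0% inhibition; cell-free wells set 100%. IC50 from ten-point titration by four-parameter fit, run in duplicate.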

For a further data set, the target named is T1, Integrin alpha-4/beta-7 (Homo sapiens, UniProt P13612+P26010).
T1 sequence (P13612 whole entry): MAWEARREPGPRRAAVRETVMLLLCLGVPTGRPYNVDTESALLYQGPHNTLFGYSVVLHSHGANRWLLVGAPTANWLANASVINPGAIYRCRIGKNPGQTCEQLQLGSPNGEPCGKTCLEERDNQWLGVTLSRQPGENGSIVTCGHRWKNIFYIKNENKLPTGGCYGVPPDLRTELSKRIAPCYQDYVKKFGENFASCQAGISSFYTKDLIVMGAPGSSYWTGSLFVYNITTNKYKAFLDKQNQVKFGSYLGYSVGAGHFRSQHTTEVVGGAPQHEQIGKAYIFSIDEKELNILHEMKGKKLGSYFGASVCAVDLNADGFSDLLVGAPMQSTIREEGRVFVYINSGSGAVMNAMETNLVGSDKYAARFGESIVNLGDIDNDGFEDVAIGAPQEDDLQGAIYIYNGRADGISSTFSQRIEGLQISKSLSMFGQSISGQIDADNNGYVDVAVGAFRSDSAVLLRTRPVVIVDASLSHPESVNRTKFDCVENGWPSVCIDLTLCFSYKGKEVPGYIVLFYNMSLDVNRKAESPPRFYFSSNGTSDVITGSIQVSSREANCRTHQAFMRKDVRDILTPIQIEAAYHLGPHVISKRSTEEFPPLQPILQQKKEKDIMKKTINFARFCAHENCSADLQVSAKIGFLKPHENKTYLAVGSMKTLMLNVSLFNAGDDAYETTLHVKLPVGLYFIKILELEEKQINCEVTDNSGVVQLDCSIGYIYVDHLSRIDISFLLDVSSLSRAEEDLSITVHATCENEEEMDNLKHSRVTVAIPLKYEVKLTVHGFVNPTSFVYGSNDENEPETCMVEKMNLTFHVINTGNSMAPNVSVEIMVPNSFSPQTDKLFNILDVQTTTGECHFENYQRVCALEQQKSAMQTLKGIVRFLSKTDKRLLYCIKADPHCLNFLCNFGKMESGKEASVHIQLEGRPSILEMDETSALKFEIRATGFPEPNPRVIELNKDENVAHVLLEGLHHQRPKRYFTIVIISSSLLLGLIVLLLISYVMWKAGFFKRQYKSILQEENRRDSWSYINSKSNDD
T1 sequence (P26010 whole entry): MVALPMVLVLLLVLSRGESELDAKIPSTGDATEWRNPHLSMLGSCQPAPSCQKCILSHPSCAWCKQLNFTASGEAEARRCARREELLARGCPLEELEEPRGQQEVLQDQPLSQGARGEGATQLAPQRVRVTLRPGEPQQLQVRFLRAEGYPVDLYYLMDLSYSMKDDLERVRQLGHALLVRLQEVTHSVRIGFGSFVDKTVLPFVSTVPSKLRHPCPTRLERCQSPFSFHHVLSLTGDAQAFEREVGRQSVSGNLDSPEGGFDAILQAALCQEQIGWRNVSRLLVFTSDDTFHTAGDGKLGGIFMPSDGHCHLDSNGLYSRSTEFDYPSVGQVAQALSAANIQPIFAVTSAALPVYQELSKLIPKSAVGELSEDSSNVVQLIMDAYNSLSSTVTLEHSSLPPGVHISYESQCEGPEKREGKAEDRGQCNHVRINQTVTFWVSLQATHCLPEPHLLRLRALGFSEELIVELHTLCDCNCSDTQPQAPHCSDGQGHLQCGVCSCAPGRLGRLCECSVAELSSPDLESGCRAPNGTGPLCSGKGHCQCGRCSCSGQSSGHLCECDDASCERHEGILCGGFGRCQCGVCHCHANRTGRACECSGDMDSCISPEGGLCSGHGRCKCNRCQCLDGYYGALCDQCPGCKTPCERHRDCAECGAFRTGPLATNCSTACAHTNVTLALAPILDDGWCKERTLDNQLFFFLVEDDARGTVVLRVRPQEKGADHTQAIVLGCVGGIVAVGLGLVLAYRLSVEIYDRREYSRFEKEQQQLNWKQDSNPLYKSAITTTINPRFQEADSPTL
The experiment in a line: Inhibition of [125I]MAdCAM-Ig binding to human integrin alpha4-beta7 of RPMI-8866 cells. The format is cell-based.

Data set [3] is described as follows: Plasma half-life was determined in Sprague-Dawley rats after 0-8 hr of administration. The data set is classed as ADME, organism-based. The settings on record: rat. The essentials: as §1

The bioavailability is the share of a dose that reaches the circulation, judged against a reference dose that is usually intravenous. By IC50 is commonly meant the point on the concentration scale where inhibition reaches its midpoint. Lower therefore signals greater potency. For orientation: half-life means the time needed for the level to fall by half in the phase considered.

Sequence of Integrin alpha-4/beta-1 (P05556 whole entry, one chain of several): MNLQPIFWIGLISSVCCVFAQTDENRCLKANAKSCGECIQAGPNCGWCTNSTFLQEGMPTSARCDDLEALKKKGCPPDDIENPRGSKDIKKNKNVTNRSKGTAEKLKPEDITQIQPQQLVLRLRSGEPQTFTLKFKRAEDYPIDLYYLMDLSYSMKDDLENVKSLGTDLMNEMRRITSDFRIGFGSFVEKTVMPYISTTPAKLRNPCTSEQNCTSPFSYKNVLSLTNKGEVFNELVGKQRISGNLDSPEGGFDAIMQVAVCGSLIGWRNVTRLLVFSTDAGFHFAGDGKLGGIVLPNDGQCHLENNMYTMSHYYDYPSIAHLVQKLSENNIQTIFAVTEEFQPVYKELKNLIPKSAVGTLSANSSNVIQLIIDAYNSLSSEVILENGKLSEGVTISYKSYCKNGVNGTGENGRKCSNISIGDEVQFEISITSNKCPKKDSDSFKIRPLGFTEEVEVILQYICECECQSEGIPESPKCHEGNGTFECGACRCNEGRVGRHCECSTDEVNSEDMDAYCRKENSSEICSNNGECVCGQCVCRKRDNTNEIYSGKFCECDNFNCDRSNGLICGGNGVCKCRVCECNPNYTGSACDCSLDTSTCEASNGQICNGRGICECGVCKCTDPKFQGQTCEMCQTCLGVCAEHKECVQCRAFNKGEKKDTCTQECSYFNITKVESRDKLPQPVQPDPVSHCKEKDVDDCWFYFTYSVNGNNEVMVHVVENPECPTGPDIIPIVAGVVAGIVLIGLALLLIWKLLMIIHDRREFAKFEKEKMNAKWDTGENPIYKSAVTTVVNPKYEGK

On to `COc1cccc(OC)c1-c1ccc(CC(NC(=O)C2(S(=O)(=O)c3ccccc3)CCCC2)C(=O)O)cc1` (stereo unspecified), for which, in data set [1], the clearance was found to be 122 mL/min/kg. Moreover, the bioavailability in data set [2] came to 22%. In addition, the values for the IC50 at Integrin alpha-4/beta-1 and at Integrin alpha-4/beta-7 were 0.11 nM and 5 nM, respectively.
As to `COc1cccc(OC)c1-c1ccc(C[C@H](NC(=O)[C@@H]2CCCN2c2ccccc2C#N)C(=O)O)cc1`, the clearance in data set [1] stood at 69 mL/min/kg. Further, the bioavailability in data set [2] was less than 1%. For the same compound, the IC50 on Integrin alpha-4/beta-1 stood at 0.37 nM; at Integrin alpha-4/beta-7, 3.5 nM. The half-life in data set [3] was 18 min.
For `COc1cccc(N2CCC[C@H]2C(=O)N[C@@H](Cc2ccc(-c3c(OC)cccc3OC)cc2)C(=O)O)c1` the same measures were 64 mL/min/kg, 3%, 0.41 nM, 5.8 nM and 42 min.
For the compound `COc1cccc(OC)c1-c1ccc(C[C@H](NC(=O)[C@@H]2CCCN2c2cc([N+](=O)[O-])cc([N+](=O)[O-])n2)C(=O)O)cc1`, the half-maximal inhibitory concentration (IC50) worked out at 0.38 nM on Integrin alpha-4/beta-1 and 17 nM at Integrin alpha-4/beta-7.
`COc1cccc(OC)c1-c1ccc(C[C@H](NC(=O)[C@@H]2CCCN2c2ccccn2)C(=O)O)cc1`: in data set [1], the clearance was 29 mL/min/kg. The same compound returned a bioavailability in data set [2] of 2%. Also, the IC50 on Integrin alpha-4/beta-1 worked out at 1.9 nM; on Integrin alpha-4/beta-7, 18 nM. This compound had a half-life in data set [3] of 18 min.
For `COc1cccc(OC)c1-c1ccc(C[C@H](NC(=O)[C@@H]2CCCN2c2cncnc2)C(=O)O)cc1`, the figures for the IC50 on Integrin alpha-4/beta-1 and on Integrin alpha-4/beta-7 were 0.73 nM and 18.8 nM, respectively.
Turning to `COc1cccc(OC)c1-c1ccc(CC(NC(=O)C2CCCN2S(=O)(=O)c2ccccc2)C(=O)O)cc1` (stereo unspecified), the clearance in data set [1] amounted to 127 mL/min/kg. Further, the bioavailability in data set [2] came out at 2%. Also, the values for the 50% inhibitory concentration (IC50) at Integrin alpha-4/beta-1 and on Integrin alpha-4/beta-7 were 0.05 nM and 2.5 nM, respectively. For the same compound, the half-life in data set [3] is 36 min.
For `COc1cccc(OC)c1-c1ccc(C[C@H](NC(=O)[C@@H]2CCCN2c2cccnc2)C(=O)O)cc1`, the clearance in data set [1] was found to be 43 mL/min/kg. The compound also gave a bioavailability in data set [2] of less than 1%. For the same compound, the IC50 at Integrin alpha-4/beta-1 stood at 0.34 nM; at Integrin alpha-4/beta-7, 5.5 nM. For the same compound, the half-life in data set [3] is 12 min.
The like results for `COc1cccc(OC)c1-c1ccc(C[C@H](NC(=O)[C@@H]2CCCN2c2ccccc2)C(=O)O)cc1` were, in that order, 78 mL/min/kg, 14%, 0.61 nM, 21 nM and 36 min.
For `COc1cccc(OC)c1-c1ccc(C[C@H](NC(=O)[C@@H]2CCCN2c2cnccn2)C(=O)O)cc1`, the values for the IC50 on Integrin alpha-4/beta-1 and on Integrin alpha-4/beta-7 were 0.17 nM and 8.9 nM, respectively.
On to `COc1cccc(OC)c1-c1ccc(C[C@H](NC(=O)[C@@H]2CCCN2c2ccc([N+](=O)[O-])cc2)C(=O)O)cc1`, for which the clearance in data set [1] is greater than 100 mL/min/kg. The compound also came in with a bioavailability in data set [2] of less than 1%. Further, the figures for the IC50 on Integrin alpha-4/beta-1 and at Integrin alpha-4/beta-7 were 1.1 nM and 17.1 nM, respectively. In data set [3], this compound showed a half-life of 84 min.
For `COc1cccc(OC)c1-c1ccc(CC(NC(=O)C2(c3ccccc3)CCCC2)C(=O)O)cc1` (stereo unspecified), the clearance in data set [1] worked out at 22 mL/min/kg. The bioavailability in data set [2] stood at 55%. For the same compound, the results for the IC50 on Integrin alpha-4/beta-1 and on Integrin alpha-4/beta-7 were 3.2 nM and 110 nM, respectively.
`COc1cccc(OC)c1-c1ccc(C[C@H](NC(=O)[C@@H]2CCCN2c2cncc3ccccc23)C(=O)O)cc1`: the figures for the IC50 at Integrin alpha-4/beta-1 and on Integrin alpha-4/beta-7 were 1.1 nM and 45 nM, respectively.
